Data taken from ChEMBL document CHEMBL1926550, “Synthesis and antibacterial activity of naphthyridone derivatives containing mono/difluoro-methyloxime pyrrolidine scaffolds” (2012).
≈ marks a conversion by molar mass, not a printed value.

Tests used:
Format in all cases: functional
Enterococcus faecium [1] = assay: Antibacterial activity against Enterococcus faecium 09-4 after 18 hrs by two fold serial dilution method; details: 09-4, 18 h
In short: (§1)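 Agar two-fold serial dilution in melted Mueller-Hinton agar, final concentrations 128 down to 0.008 μg/mL. Plates inoculated with 10⁴ cfu and incubated at 35 °C for 18 h. MIC taken as the lowest concentration giving no visible growth on the plate.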

Streptococcus pneumoniae = assay: Antibacterial activity against Streptococcus pneumoniae 10-1 after 18 hrs by two fold serial dilution method; details: 10-1, 18 h; in short: as §1
Enterococcus faecium [2] = assay: Antibacterial activity against Enterococcus faecium 09-1 after 18 hrs by two fold serial dilution method; details: 09-1, 18 h; in short: as §1
Escherichia coli [3] = assay: Antibacterial activity against Escherichia coli 10-2 after 18 hrs by two fold serial dilution method; details: 10-2, 18 h; in short: as §1
Staphylococcus aureus [4] = assay: Antibacterial activity against methicillin-sensitive Staphylococcus aureus 10-1 after 18 hrs by two fold serial dilution method; details: 10-1, 18 h; in short: as §1
Klebsiella pneumoniae [5] = assay: Antibacterial activity against Klebsiella pneumoniae 10-3 after 18 hrs by two fold serial dilution method; details: 10-3, 18 h; in short: as §1
[6] = system: Staphylococcus epidermidis; assay: Antibacterial activity against methicillin-sensitive Staphylococcus epidermidis 10-1 after 18 hrs by two fold serial dilution method; details: 10-1, 18 h; in short: as §1
Enterococcus faecalis [7] = assay: Antibacterial activity against Enterococcus faecalis 09-2 after 18 hrs by two fold serial dilution method; details: 09-2, 18 h; in short: as §1
Enterococcus faecium [8] = assay: Antibacterial activity against Enterococcus faecium 09-3 after 18 hrs by two fold serial dilution method; details: 09-3, 18 h; in short: as §1
Staphylococcus aureus [9] = assay: Antibacterial activity against methicillin-resistant Staphylococcus aureus 10-1 after 18 hrs by two fold serial dilution method; details: 10-1, 18 h
In short: (§2)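 Agar two-fold serial dilution in melted Mueller-Hinton agar, 128 to 0.008 μg/mL. Plates inoculated with 10⁴ cfu, incubated 35 °C for 18 h. MIC taken as lowest concentration giving no visible growth on the plate.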

[10] = system: Staphylococcus epidermidis; assay: Antibacterial activity against methicillin-sensitive Staphylococcus epidermidis 10-2 after 18 hrs by two fold serial dilution method; details: 10-2, 18 h; in short: as §1
Enterococcus faecium [11] = assay: Antibacterial activity against Enterococcus faecium 09-5 after 18 hrs by two fold serial dilution method; details: 09-5, 18 h; in short: as §1
Staphylococcus aureus [12] = assay: Antibacterial activity against methicillin-sensitive Staphylococcus aureus 10-4 after 18 hrs by two fold serial dilution method; details: 10-4, 18 h; in short: as §1
Staphylococcus aureus [13] = assay: Antibacterial activity against methicillin-resistant Staphylococcus aureus 10-3 after 18 hrs by two fold serial dilution method; details: 10-3, 18 h; in short: as §2
Klebsiella pneumoniae [14] = assay: Antibacterial activity against Klebsiella pneumoniae 09-2 after 18 hrs by two fold serial dilution method; details: 09-2, 18 h; in short: as §1
Pseudomonas aeruginosa [15] = assay: Antibacterial activity against Pseudomonas aeruginosa 10-3 after 18 hrs by two fold serial dilution method; details: 10-3, 18 h; in short: as §1
Enterococcus faecium [16] = assay: Antibacterial activity against Enterococcus faecium 09-6 after 18 hrs by two fold serial dilution method; details: 09-6, 18 h; in short: as §1
Pseudomonas aeruginosa [17] = assay: Antibacterial activity against Pseudomonas aeruginosa ATCC 27853 after 18 hrs by two fold serial dilution method; details: ATCC 27853, 18 h; in short: as §1
Escherichia coli [18] = assay: Antibacterial activity against Escherichia coli ATCC 25922 after 18 hrs by two fold serial dilution method; details: ATCC 25922, 18 h; in short: as §1
Staphylococcus aureus [19] = assay: Antibacterial activity against methicillin-sensitive Staphylococcus aureus 10-5 after 18 hrs by two fold serial dilution method; details: 10-5, 18 h; in short: as §1
[20] = system: Staphylococcus epidermidis; assay: Antibacterial activity against methicillin-resistant Staphylococcus epidermidis 10-2 after 18 hrs by two fold serial dilution method; details: 10-2, 18 h; in short: as §2
Escherichia coli [21] = assay: Antibacterial activity against Escherichia coli 09-2 after 18 hrs by two fold serial dilution method; details: 09-2, 18 h; in short: as §1
Enterococcus faecium [22] = assay: Antibacterial activity against Enterococcus faecium 09-2 after 18 hrs by two fold serial dilution method; details: 09-2, 18 h; in short: as §1
Pseudomonas aeruginosa [23] = assay: Antibacterial activity against Pseudomonas aeruginosa 10-1 after 18 hrs by two fold serial dilution method; details: 10-1, 18 h; in short: as §1
Staphylococcus aureus [24] = assay: Antibacterial activity against methicillin-resistant Staphylococcus aureus 10-2 after 18 hrs by two fold serial dilution method; details: 10-2, 18 h; in short: as §2
Enterococcus faecalis [25] = assay: Antibacterial activity against Enterococcus faecalis 09-1 after 18 hrs by two fold serial dilution method; details: 09-1, 18 h; in short: as §1
Staphylococcus aureus [26] = assay: Antibacterial activity against Staphylococcus aureus ATCC 25923 after 18 hrs by two fold serial dilution method; details: ATCC 25923, 18 h; in short: as §1
Staphylococcus aureus [27] = assay: Antibacterial activity against methicillin-sensitive Staphylococcus aureus 10-6 after 18 hrs by two fold serial dilution method; details: 10-6, 18 h; in short: as §1
Staphylococcus aureus [28] = assay: Antibacterial activity against methicillin-sensitive Staphylococcus aureus 10-2 after 18 hrs by two fold serial dilution method; details: 10-2, 18 h; in short: as §1
Staphylococcus aureus [29] = assay: Antibacterial activity against methicillin-sensitive Staphylococcus aureus 10-3 after 18 hrs by two fold serial dilution method; details: 10-3, 18 h; in short: as §1
Klebsiella pneumoniae [30] = assay: Antibacterial activity against Klebsiella pneumoniae 10-1 after 18 hrs by two fold serial dilution method; details: 10-1, 18 h; in short: as §1
Escherichia coli [31] = assay: Antibacterial activity against Escherichia coli 09-1 after 18 hrs by two fold serial dilution method; details: 09-1, 18 h; in short: as §1
Escherichia coli [32] = assay: Antibacterial activity against Escherichia coli 10-3 after 18 hrs by two fold serial dilution method; details: 10-3, 18 h; in short: as §1
Staphylococcus aureus [33] = assay: Antibacterial activity against methicillin-resistant Staphylococcus aureus 10-4 after 18 hrs by two fold serial dilution method; details: 10-4, 18 h; in short: as §2
Escherichia coli [34] = assay: Antibacterial activity against Escherichia coli 09-3 after 18 hrs by two fold serial dilution method; details: 09-3, 18 h; in short: as §1
Escherichia coli [35] = assay: Antibacterial activity against Escherichia coli 10-1 after 18 hrs by two fold serial dilution method; details: 10-1, 18 h; in short: as §1
Pseudomonas aeruginosa [36] = assay: Antibacterial activity against Pseudomonas aeruginosa 10-2 after 18 hrs by two fold serial dilution method; details: 10-2, 18 h; in short: as §1
[37] = system: Staphylococcus epidermidis; assay: Antibacterial activity against methicillin-resistant Staphylococcus epidermidis 10-1 after 18 hrs by two fold serial dilution method; details: 10-1, 18 h; in short: as §2

CC1(CN)CN(c2ccc3c(=O)c(C(=O)O)cn(C4CC4)c3n2)C/C1=N\OCF (racemic)
MIC (Enterococcus faecium [1]): 0.5 µg/mL (≈ 1.24 µM)
MIC (Streptococcus pneumoniae): 0.015 µg/mL (≈ 0.0372 µM)
MIC (Enterococcus faecium [2]): 32 µg/mL (≈ 79.3 µM)
MIC (Escherichia coli [3]): 1 µg/mL (≈ 2.48 µM)
MIC (Staphylococcus aureus [4]): 0.5 µg/mL (≈ 1.24 µM)
MIC (Klebsiella pneumoniae [5]): 2 µg/mL (≈ 4.96 µM)
MIC [6]: 4 µg/mL (≈ 9.92 µM)
MIC (Enterococcus faecalis [7]): 0.015 µg/mL (≈ 0.0372 µM)
MIC (Enterococcus faecium [8]): 2 µg/mL (≈ 4.96 µM)
MIC (Staphylococcus aureus [9]): 128 µg/mL (≈ 317 µM)
MIC [10]: 64 µg/mL (≈ 159 µM)
MIC (Enterococcus faecium [11]): 32 µg/mL (≈ 79.3 µM)
MIC (Staphylococcus aureus [12]): 0.015 µg/mL (≈ 0.0372 µM)
MIC (Staphylococcus aureus [13]): 128 µg/mL (≈ 317 µM)
MIC (Klebsiella pneumoniae [14]): > 128 µg/mL
MIC (Pseudomonas aeruginosa [15]): 8 µg/mL (≈ 19.8 µM)
MIC (Enterococcus faecium [16]): 0.5 µg/mL (≈ 1.24 µM)
MIC (Pseudomonas aeruginosa [17]): 1 µg/mL (≈ 2.48 µM)
MIC (Escherichia coli [18]): 0.015 µg/mL (≈ 0.0372 µM)
MIC (Staphylococcus aureus [19]): 0.03 µg/mL (≈ 0.0744 µM)
MIC [20]: 8 µg/mL (≈ 19.8 µM)
MIC (Escherichia coli [21]): > 128 µg/mL
MIC (Enterococcus faecium [22]): 32 µg/mL (≈ 79.3 µM)
MIC (Pseudomonas aeruginosa [23]): 0.5 µg/mL (≈ 1.24 µM)
MIC (Staphylococcus aureus [24]): 8 µg/mL (≈ 19.8 µM)
MIC (Enterococcus faecalis [25]): 32 µg/mL (≈ 79.3 µM)
MIC (Staphylococcus aureus [26]): 0.03 µg/mL (≈ 0.0744 µM)
MIC (Staphylococcus aureus [27]): 0.03 µg/mL (≈ 0.0744 µM)
MIC (Staphylococcus aureus [28]): 32 µg/mL (≈ 79.3 µM)
MIC (Staphylococcus aureus [29]): 0.015 µg/mL (≈ 0.0372 µM)
MIC (Klebsiella pneumoniae [30]): 0.25 µg/mL (≈ 0.62 µM)
MIC (Escherichia coli [31]): > 128 µg/mL
MIC (Escherichia coli [32]): 128 µg/mL (≈ 317 µM)
MIC (Staphylococcus aureus [33]): 128 µg/mL (≈ 317 µM)
MIC (Escherichia coli [34]): > 128 µg/mL
MIC (Escherichia coli [35]): > 128 µg/mL
MIC (Pseudomonas aeruginosa [36]): 64 µg/mL (≈ 159 µM)
MIC [37]: 4 µg/mL (≈ 9.92 µM)
